Source: ChEMBL document CHEMBL4038284, “Synthesis of novel quinoline-based 4,5-dihydro-1H-pyrazoles as potential anticancer, antifungal, antibacterial and antiprotozoal agents” (Eur J Med Chem, 2017)
Converted amounts (≈) assume the structure as drawn. The source made the active and inactive calls. No cut-off for these calls is given here.

Legend:
[1] = system: Candida albicans; test: Growth inhibition of Candida albicans ATCC 10231 at 125 ug/ml incubated for 48 hrs under dark condition by broth microdilution method relative to control; assay type: functional; conditions: ATCC 10231, 48 h, read-out: GI
Method in brief: (§1)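 CLSI M27-A3 broth microdilution in RPMI-1640, DMSO ≤1%. Inoculum 1-5 × 10^3 CFU/mL. Incubated 48 h at 30 °C, dark. % inhibition = 100 − (OD405 test − sterility control)/(OD405 growth control − sterility control), with growth and sterility control wells. Triplicate.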

[2] = system: MDA-MB-468; test: Growth inhibition of human MDA-MB-468 cells at 10 uM incubated for 48 hrs by sulforhodamine B assay; assay type: functional, cell-based
Method in brief: (§2)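 NCI 60-line panel, single 10 μM dose. Cells were grown in RPMI-1640 with 5% FBS and 2 mM L-glutamine and pre-incubated 24 h before compound addition (DMSO stock). Exposure was 48 h at 37 °C, 5% CO2. Cells were fixed with cold TCA (10% final), stained with 0.4% SRB, bound dye dissolved in 10 mM Tris base, A515 read. Growth was taken relative to time-zero and untreated control plates.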

[3] = system: HCT-15; test: Growth inhibition of human HCT15 cells at 10 uM incubated for 48 hrs by sulforhodamine B assay; assay type: functional, cell-based
Method in brief: (§3)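 NCI 60-cell-line screen at a single 10 µM dose. Cells in RPMI-1640 with 5% FBS and 2 mM L-glutamine, pre-incubated 24 h, then treated for 48 h at 37 °C. TCA fixation, sulforhodamine B staining, absorbance at 515 nm. Percentage growth calculated against time-zero and untreated controls.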

[4] = system: SW-620; test: Growth inhibition of human SW620 cells at 10 uM incubated for 48 hrs by sulforhodamine B assay; assay type: functional, cell-based
Method in brief: (§4)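 NCI-60 single-dose screen at 10 µM for 48 h. Cells were grown in RPMI-1640 with 5% FBS and 2 mM L-glutamine and preincubated 24 h before compound. Time-zero plates were TCA-fixed at compound addition. After exposure, cells were TCA-fixed, stained with SRB and read at 515 nm. Percentage growth was calculated against time-zero and untreated-control absorbances.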

[5] = system: TK-10; test: Growth inhibition of human TK10 cells at 10 uM incubated for 48 hrs by sulforhodamine B assay; assay type: functional, cell-based; method in brief: as §4
[6] = system: SNB-75; test: Growth inhibition of human SNB75 cells at 10 uM incubated for 48 hrs by sulforhodamine B assay; assay type: functional, cell-based; method in brief: as §4
[7] = system: U-937; test: Cytotoxicity against human U937 cells after 72 hrs by MTT assay; assay type: cell-based; conditions: u-937, 72 h
Method in brief: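 Exponentially growing U-937 at 1 × 10^5 cells/mL in RPMI-1640 with 10% FBS were exposed to 200, 50, 12.5 and 3.125 µg/mL for 72 h at 37 °C, 5% CO2. MTT for 3 h, stopped with isopropanol/SDS, formazan read at 570 nm, blank-corrected. LC50 by Probit from % viability against untreated cells. Triplicate, at least two independent experiments.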

[8] = system: SK-MEL-2; test: Growth inhibition of human SK-MEL-2 cells at 10 uM incubated for 48 hrs by sulforhodamine B assay; assay type: functional, cell-based; method in brief: as §4
[9] = system: ACHN; test: Growth inhibition of human ACHN cells at 10 uM incubated for 48 hrs by sulforhodamine B assay; assay type: functional, cell-based; method in brief: as §3
[10] = system: SN12C; test: Growth inhibition of human SN12C cells at 10 uM incubated for 48 hrs by sulforhodamine B assay; assay type: functional, cell-based; method in brief: as §4
[11] = system: Candida albicans; test: Growth inhibition of Candida albicans ATCC 10231 at 3.4 ug/ml incubated for 48 hrs under dark condition by broth microdilution method relative to control; assay type: functional; conditions: ATCC 10231, 48 h, read-out: GI
[12] = system: OVCAR-8; test: Growth inhibition of human OVCAR8 cells at 10 uM incubated for 48 hrs by sulforhodamine B assay; assay type: functional, cell-based; method in brief: as §2
[13] = system: UACC-257; test: Growth inhibition of human UACC257 cells at 10 uM incubated for 48 hrs by sulforhodamine B assay; assay type: functional, cell-based; method in brief: as §4
[14] = system: DU-145; test: Growth inhibition of human DU145 cells at 10 uM incubated for 48 hrs by sulforhodamine B assay; assay type: functional, cell-based; method in brief: as §3
[15] = system: MCF7; test: Growth inhibition of human MCF7 cells at 10 uM incubated for 48 hrs by sulforhodamine B assay; assay type: functional, cell-based; method in brief: as §2
[16] = system: Cryptococcus neoformans; test: Growth inhibition of Cryptococcus neoformans ATCC 32264 at 7.8 ug/ml incubated for 48 hrs under dark condition by broth microdilution method relative to control; assay type: functional; conditions: ATCC 32264, 48 h, read-out: GI; method in brief: as §1
[17] = system: Malme-3M; test: Growth inhibition of human MALME-3M cells at 10 uM incubated for 48 hrs by sulforhodamine B assay; assay type: functional, cell-based; method in brief: as §2
[18] = system: HT-29; test: Growth inhibition of human HT-29 cells at 10 uM incubated for 48 hrs by sulforhodamine B assay; assay type: functional, cell-based; method in brief: as §2
[19] = system: Plasmodium falciparum; test: Antiplasmodial activity against chloroquine-sensitive Plasmodium falciparum 3D7 assessed as reduction in parasitic LDH activity after 48 hrs by Malstat reagent based […] method; assay type: functional; conditions: 3D7, 48 h
Method in brief: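 Unsynchronized P. falciparum 3D7 at 0.5% parasitemia and 1% hematocrit in RPMI with 3% Albumax II. Exposed to 100, 25, 6.25 and 1.56 µg/mL for 48 h at 37 °C under 90% N2/5% CO2/5% O2. After three freeze-thaw cycles, LDH measured with Malstat and NBT/PES, 1 h in the dark, read at 650 nm. IC50 by Probit; triplicate, ≥2 experiments.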

[20] = system: UO-31; test: Growth inhibition of human UO31 cells at 10 uM incubated for 48 hrs by sulforhodamine B assay; assay type: functional, cell-based; method in brief: as §4
[21] = system: KM12; test: Growth inhibition of human KM12 cells at 10 uM incubated for 48 hrs by sulforhodamine B assay; assay type: functional, cell-based; method in brief: as §2
[22] = system: HOP-62; test: Growth inhibition of human HOP62 cells at 10 uM incubated for 48 hrs by sulforhodamine B assay; assay type: functional, cell-based; method in brief: as §3
[23] = system: Cryptococcus neoformans; test: Growth inhibition of Cryptococcus neoformans ATCC 32264 at 31.25 ug/ml incubated for 48 hrs under dark condition by broth microdilution method relative to control; assay type: functional; conditions: ATCC 32264, 48 h, read-out: GI; method in brief: as §1
[24] = system: SF-295; test: Growth inhibition of human SF295 cells at 10 uM incubated for 48 hrs by sulforhodamine B assay; assay type: functional, cell-based; method in brief: as §2
[25] = system: U-251; test: Growth inhibition of human U251 cells at 10 uM incubated for 48 hrs by sulforhodamine B assay; assay type: functional, cell-based; method in brief: as §4
[26] = system: LOX IMVI; test: Growth inhibition of human LOXIMVI cells at 10 uM incubated for 48 hrs by sulforhodamine B assay; assay type: functional, cell-based; method in brief: as §2
[27] = system: Klebsiella pneumoniae; test: Antibacterial activity against ESBL positive Klebsiella pneumoniae ATCC 700603 after 24 hrs by resazurin dye based microdilution assay; assay type: functional; conditions: Klebsiella pneumoniae, 700603, 24 h
Method in brief: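 MIC taken as the lowest concentration giving visible inhibition and/or by resazurin (1 mg/mL). Gentamicin was the control. Run in duplicate, repeated at least three times.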

[28] = system: Neisseria gonorrhoeae; test: Antibacterial activity against beta lactamase positive Neisseria gonorrhoeae ATCC 31426 by oxidase test; assay type: functional
Method in brief: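 Agar dilution MIC on GC agar with 1% isovitalex containing increasing compound concentrations. Plates inoculated with about 1×10^4 CFU (5 µL). MIC is the lowest concentration that inhibited growth, with growth confirmed by oxidase test. Run in duplicate, repeated at least three times.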

[29] = system: M14; test: Growth inhibition of human M14 cells at 10 uM incubated for 48 hrs by sulforhodamine B assay; assay type: functional, cell-based; method in brief: as §2

Row | SMILES | inhibition of growth at 125 µg/mL [1] | growth inhibition (GI) [2] | growth inhibition (GI) [3] | growth inhibition (GI) [4] | growth inhibition (GI) [5] | growth inhibition (GI) [6] | LC50 [7] | growth inhibition (GI) [8] | growth inhibition (GI) [9] | growth inhibition (GI) [10] | inhibition of growth at 3.4 µg/mL [11] | growth inhibition (GI) [12] | growth inhibition (GI) [13] | growth inhibition (GI) [14] | growth inhibition (GI) [15] | inhibition of growth at 7.8 µg/mL [16] | growth inhibition (GI) [17] | growth inhibition (GI) [18] | EC50 [19] | growth inhibition (GI) [20] | further results
1 | Clc1ccc(C2=NN(c3ccc(Cl)cc3)C(c3cccc(Nc4ccnc5cc(Cl)ccc45)c3)C2)cc1 (configuration not stated) | 19.9% | inactive | inactive | inactive | inactive | inactive | > 200 µg/mL | inactive | inactive | inactive | 0% | inactive | inactive | inactive | inactive | 18.4% | inactive | inactive | 10.3 µg/mL (≈ 18.9 µM) | inactive | growth inhibition (GI) [21]: inactive; growth inhibition (GI) [22]: inactive; inhibition of growth at 31.25 µg/mL [23]: 24.3%; growth inhibition (GI) [24]: inactive; growth inhibition (GI) [25]: inactive; growth inhibition (GI) [26]: inactive; MIC [27]: > 1000 µg/mL; MIC [28]: > 1000 µg/mL; growth inhibition (GI) [29]: inactive
2 | COc1ccc(C2=NN(c3ccccc3)C(c3cccc(Nc4ccnc5cc(Cl)ccc45)c3)C2)cc1 (configuration not stated) | 19.8% | inactive | inactive | inactive | inactive | inactive | 28 µg/mL (≈ 55.4 µM) | inactive | inactive | inactive | 0.38% | inactive | inactive | inactive | inactive | 4.41% | inactive | inactive | 13.7 µg/mL (≈ 27 µM) | inactive | growth inhibition (GI) [21]: inactive; growth inhibition (GI) [22]: inactive; inhibition of growth at 31.25 µg/mL [23]: 7.77%; growth inhibition (GI) [24]: inactive; growth inhibition (GI) [25]: inactive; growth inhibition (GI) [26]: inactive; MIC [27]: > 1000 µg/mL; MIC [28]: > 1000 µg/mL; growth inhibition (GI) [29]: inactive
3 | COc1cc(C2=NN(c3ccc(Cl)cc3)C(c3cccc(Nc4ccnc5cc(Cl)ccc45)c3)C2)cc(OC)c1OC (configuration not stated) | 16.7% | inactive | inactive | inactive | inactive | inactive | > 200 µg/mL | inactive | inactive | inactive | 2.27% | inactive | inactive | inactive | inactive | 10.4% | inactive | inactive | 44.6 µg/mL (≈ 74.3 µM) | inactive | growth inhibition (GI) [21]: inactive; growth inhibition (GI) [22]: inactive; inhibition of growth at 31.25 µg/mL [23]: 12.5%; growth inhibition (GI) [24]: inactive; growth inhibition (GI) [25]: inactive; growth inhibition (GI) [26]: inactive; MIC [27]: > 1000 µg/mL; MIC [28]: > 1000 µg/mL; growth inhibition (GI) [29]: inactive
